# Active and inactive are the calls of the source. No cut-off for these calls is given here.
# How the values were obtained:
# [1] = Cytotoxicity against human OVCAR5 cells after 48 hrs by SRB assay; format: functional; conditions: OVCAR-5, 48 h
# Summary of the method: (§1)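 NCI-60 five-dose screen: compounds dissolved in DMSO/H2O, tested at five 10-fold dilutions (10^-4 to 10^-8 M) for 48 h. Growth measured by sulforhodamine B optical density at time zero and after 48 h drug or vehicle exposure. Percentage growth calculated relative to control. GI50 is the molar concentration giving 50% reduction in net cell growth versus day-0 cell numbers.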
# [2] = Cytotoxicity against human UO31 cells after 48 hrs by SRB assay; format: functional; conditions: UO-31, 48 h
# Summary of the method: (§2)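 NCI-60 five-dose screen. Compounds dissolved in DMSO/H2O and tested at five 10-fold dilutions (10^-4 to 10^-8 M) for 48 h. Growth read by sulforhodamine B optical density at time zero and after 48 h of exposure to compound or vehicle. Percent growth calculated against control. GI50 is the molar concentration giving 50% reduction in net cell growth relative to cell number on day 0.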
# MDA-MB-468 = assay: Cytotoxicity against human MDA-MB-468 cells after 48 hrs by SRB assay; format: functional; conditions: MDA-MB-468, 48 h; summary of the method: as §1
# [3] = Cytotoxicity against human COLO205 cells after 48 hrs by SRB assay; format: functional; conditions: COLO 205, 48 h; summary of the method: as §1
# [4] = Cytotoxicity against human TK10 cells after 48 hrs by SRB assay; format: functional; conditions: TK-10, 48 h; summary of the method: as §2
# 786-0 = assay: Cytotoxicity against human 786-0 cells after 48 hrs by SRB assay; format: functional; conditions: 786-0, 48 h; summary of the method: as §1
# [5] = Cytotoxicity against human DU145 cells after 48 hrs by SRB assay; format: functional; conditions: DU-145, 48 h; summary of the method: as §1
# [6] = Cytotoxicity against human MOLT4 cells after 48 hrs by SRB assay; format: functional; conditions: MOLT-4, 48 h; summary of the method: as §1
# EKVX = assay: Cytotoxicity against human EKVX cells after 48 hrs by SRB assay; format: functional
# Summary of the method: (§3)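 NCI-60 five-dose screen: compounds in DMSO/H2O tested at 10^-4 to 10^-8 M (10-fold steps) for 48 h. Cell mass read by sulforhodamine B optical density at time zero and after exposure to compound or vehicle. GI50 is the concentration giving 50% reduction in net cell growth relative to day-0 cell numbers.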
# [7] = Cytotoxicity against human RPMI8226 cells after 48 hrs by SRB assay; format: functional; conditions: RPMI-8226, 48 h; summary of the method: as §1
# Tubulin (Sus scrofa) = Tubulin (Sus scrofa) (UniProt P02554+P02550); assay: Inhibition of porcine brain tubulin polymerization at 200 uM by spectrophotometric analysis
# Sequence of Tubulin (Sus scrofa) (P02550 whole entry, looked up): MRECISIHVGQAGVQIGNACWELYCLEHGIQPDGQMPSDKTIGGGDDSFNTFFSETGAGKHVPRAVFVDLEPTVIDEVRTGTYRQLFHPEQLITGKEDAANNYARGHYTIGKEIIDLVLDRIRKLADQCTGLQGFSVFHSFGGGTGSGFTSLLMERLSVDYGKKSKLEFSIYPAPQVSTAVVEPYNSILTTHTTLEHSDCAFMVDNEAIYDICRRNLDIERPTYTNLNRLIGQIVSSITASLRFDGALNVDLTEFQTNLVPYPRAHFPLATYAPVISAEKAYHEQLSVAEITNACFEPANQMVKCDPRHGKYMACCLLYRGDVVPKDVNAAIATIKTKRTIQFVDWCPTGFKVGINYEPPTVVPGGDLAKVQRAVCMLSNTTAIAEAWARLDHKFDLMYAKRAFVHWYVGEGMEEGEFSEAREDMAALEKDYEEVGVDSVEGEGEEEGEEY
# Sequence of Tubulin (Sus scrofa) (P02554 whole entry, looked up): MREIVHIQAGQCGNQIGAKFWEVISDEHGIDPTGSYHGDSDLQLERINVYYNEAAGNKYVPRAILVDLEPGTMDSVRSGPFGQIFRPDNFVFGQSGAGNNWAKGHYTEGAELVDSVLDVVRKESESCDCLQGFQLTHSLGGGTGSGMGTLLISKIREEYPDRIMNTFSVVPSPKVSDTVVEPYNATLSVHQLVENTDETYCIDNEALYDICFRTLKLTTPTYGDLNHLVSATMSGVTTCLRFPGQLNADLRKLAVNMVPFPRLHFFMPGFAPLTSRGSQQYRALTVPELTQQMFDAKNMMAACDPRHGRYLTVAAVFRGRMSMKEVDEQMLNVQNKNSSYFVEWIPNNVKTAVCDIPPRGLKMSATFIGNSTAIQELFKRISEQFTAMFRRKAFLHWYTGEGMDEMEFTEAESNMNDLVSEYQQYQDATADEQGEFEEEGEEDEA
# SK-MEL-28 = assay: Cytotoxicity against human SK-MEL-28 cells after 48 hrs by SRB assay; format: functional; conditions: SK-MEL-28, 48 h; summary of the method: as §1
# [8] = Cytotoxicity against human Caki1 cells after 48 hrs by SRB assay; format: functional; conditions: CAKI-1, 48 h; summary of the method: as §1
# MDA-MB-231 = assay: Cytotoxicity against human MDA-MB-231 cells after 48 hrs by SRB assay; format: functional; conditions: MDA-MB-231, 48 h; summary of the method: as §1
# T47D = assay: Cytotoxicity against human T47D cells after 48 hrs by SRB assay; format: functional; summary of the method: as §2
# [9] = Cytotoxicity against human BT549 cells after 48 hrs by SRB assay; format: functional; conditions: BT-549, 48 h; summary of the method: as §1
# [10] = Cytotoxicity against human LOXIMVI cells after 48 hrs by SRB assay; format: functional; conditions: LOX IMVI; summary of the method: as §1
# [11] = Cytotoxicity against human SW620 cells after 48 hrs by SRB assay; format: functional; conditions: SW-620, 48 h; summary of the method: as §1
# [12] = Cytotoxicity against human UACC62 cells after 48 hrs by SRB assay; format: functional; conditions: UACC-62, 48 h; summary of the method: as §2
# U-251 = assay: Cytotoxicity against human U251 cells after 48 hrs by SRB assay; format: functional; conditions: U-251, 48 h; summary of the method: as §2
# [13] = Cytotoxicity against human Hs 578T cells after 48 hrs by SRB assay; format: functional; summary of the method: as §1
# [14] = Cytotoxicity against human SF268 cells after 48 hrs by SRB assay; format: functional; conditions: SF-268, 48 h; summary of the method: as §1
# CCRF-CEM = assay: Cytotoxicity against human CCRF-CEM cells after 48 hrs by SRB assay; format: functional; summary of the method: as §1
# NCI-H226 = assay: Cytotoxicity against human NCI-H226 cells after 48 hrs by SRB assay; format: functional; conditions: NCI-H226, 48 h; summary of the method: as §1
# [15] = Cytotoxicity against human UACC257 cells after 48 hrs by SRB assay; format: functional; conditions: UACC-257, 48 h; summary of the method: as §2
# [16] = Cytotoxicity against human HCT116 cells after 48 hrs by SRB assay; format: functional; conditions: HCT-116, 48 h; summary of the method: as §1
# [17] = Cytotoxicity against human SKOV3 cells after 48 hrs by SRB assay; format: functional; conditions: SK-OV-3, 48 h; summary of the method: as §1
# NCI-H460 = assay: Cytotoxicity against human NCI-H460 cells after 48 hrs by SRB assay; format: functional; conditions: NCI-H460, 48 h; summary of the method: as §1
# [18] = Cytotoxicity against human PC3 cells after 48 hrs by SRB assay; format: functional; conditions: PC-3, 48 h; summary of the method: as §1
# K562 = assay: Cytotoxicity against human K562 cells after 48 hrs by SRB assay; format: functional; conditions: K562, 48 h; summary of the method: as §1
# A549 = assay: Cytotoxicity against human A549 cells after 48 hrs by SRB assay; format: functional; conditions: A549, 48 h; summary of the method: as §1
# [19] = Cytotoxicity against human IGROV1 cells after 48 hrs by SRB assay; format: functional; conditions: IGROV-1, 48 h; summary of the method: as §3
# KM12 = assay: Cytotoxicity against human KM12 cells after 48 hrs by SRB assay; format: functional; conditions: KM12, 48 h; summary of the method: as §1
# Malme-3M = assay: Cytotoxicity against human MALME-3M cells after 48 hrs by SRB assay; format: functional; summary of the method: as §3
# [20] = Cytotoxicity against human HCC2998 cells after 48 hrs by SRB assay; format: functional; conditions: HCC 2998, 48 h; summary of the method: as §1
# SK-MEL-5 = assay: Cytotoxicity against human SK-MEL-5 cells after 48 hrs by SRB assay; format: functional; conditions: SK-MEL-5, 48 h; summary of the method: as §1
# [21] = Cytotoxicity against human OVCAR3 cells after 48 hrs by SRB assay; format: functional; conditions: OVCAR-3, 48 h; summary of the method: as §1
# SK-MEL-2 = assay: Cytotoxicity against human SK-MEL-2 cells after 48 hrs by SRB assay; format: functional; conditions: SK-MEL-2, 48 h; summary of the method: as §1
# HT-29 = assay: Cytotoxicity against human HT-29 cells after 48 hrs by SRB assay; format: functional; conditions: HT-29, 48 h; summary of the method: as §1
# MDA-MB-435 = assay: Cytotoxicity against human MDA-MB-435 cells after 48 hrs by SRB assay; format: functional; conditions: MDA-MB-435, 48 h; summary of the method: as §1
# [22] = Cytotoxicity against human HOP92 cells after 48 hrs by SRB assay; format: functional; conditions: HOP-92, 48 h; summary of the method: as §1
# [23] = Cytotoxicity against human HL-60(TB) cells after 48 hrs by SRB assay; format: functional; conditions: HL-60, 48 h; summary of the method: as §1
# [24] = Cytotoxicity against human SF539 cells after 48 hrs by SRB assay; format: functional; conditions: SF-539, 48 h; summary of the method: as §1
# A498 = assay: Cytotoxicity against human A498 cells after 48 hrs by SRB assay; format: functional; conditions: A498, 48 h; summary of the method: as §1
# NCI-H522 = assay: Cytotoxicity against human NCI-H522 cells after 48 hrs by SRB assay; format: functional; conditions: NCI-H522, 48 h; summary of the method: as §1
# M14 = assay: Cytotoxicity against human M14 cells after 48 hrs by SRB assay; format: functional; conditions: M14, 48 h; summary of the method: as §1
# [25] = Cytotoxicity against human HOP62 cells after 48 hrs by SRB assay; format: functional; conditions: HOP-62, 48 h; summary of the method: as §3
# [26] = Cytotoxicity against human NCI-ADR-RES cells after 48 hrs by SRB assay; format: functional; summary of the method: as §1
# ACHN = assay: Cytotoxicity against human ACHN cells after 48 hrs by SRB assay; format: functional; summary of the method: as §1
# [27] = Cytotoxicity against human HCT15 cells after 48 hrs by SRB assay; format: functional; conditions: HCT-15, 48 h; summary of the method: as §1
# [28] = Cytotoxicity against human OVCAR8 cells after 48 hrs by SRB assay; format: functional; conditions: OVCAR-8, 48 h; summary of the method: as §1
# NCI-H23 = assay: Cytotoxicity against human NCI-H23 cells after 48 hrs by SRB assay; format: functional; conditions: NCI-H23, 48 h; summary of the method: as §1
# MCF7 = assay: Cytotoxicity against human MCF7 cells after 48 hrs by SRB assay; format: functional; conditions: MCF7, 48 h; summary of the method: as §1
# [29] = Cytotoxicity against human SF295 cells after 48 hrs by SRB assay; format: functional; conditions: SF-295, 48 h; summary of the method: as §1
# [30] = Cytotoxicity against human SNB19 cells after 48 hrs by SRB assay; format: functional; conditions: SNB-19, 48 h; summary of the method: as §1
# [31] = Cytotoxicity against human RXF393 cells after 48 hrs by SRB assay; format: functional; conditions: RXF 393, 48 h; summary of the method: as §1
structure (smiles),measurement,setting,value
COc1cc(-c2nn(C)nc2-c2cc3ccccc3s2)cc(OC)c1OC,GI50,[1],2360 nM
same,GI50,[2],744 nM
same,GI50,MDA-MB-468,82 nM
same,GI50,[3],82 nM
same,GI50,[4],578 nM
same,GI50,786-0,312 nM
same,GI50,[5],263 nM
same,GI50,[6],333 nM
same,GI50,EKVX,466 nM
same,GI50,[7],362 nM
same,inhibition,Tubulin (Sus scrofa),inactive
same,GI50,SK-MEL-28,13000 nM
same,GI50,[8],3770 nM
same,GI50,MDA-MB-231,1600 nM
same,GI50,T47D,> 100000 nM
same,GI50,[9],422 nM
same,GI50,[10],168 nM
same,GI50,[11],63 nM
same,GI50,[12],53 nM
same,GI50,U-251,78 nM
same,GI50,[13],270 nM
same,GI50,[14],630 nM
same,GI50,CCRF-CEM,220 nM
same,GI50,NCI-H226,> 100000 nM
same,GI50,[15],51600 nM
same,GI50,[16],73 nM
same,GI50,[17],311 nM
same,GI50,NCI-H460,69 nM
same,GI50,[18],77 nM
same,GI50,K562,42 nM
same,GI50,A549,167 nM
same,GI50,[19],707 nM
same,GI50,KM12,54 nM
same,GI50,Malme-3M,16900 nM
same,GI50,[20],407 nM
same,GI50,SK-MEL-5,225 nM
same,GI50,[21],354 nM
same,GI50,SK-MEL-2,59 nM
same,GI50,HT-29,55 nM
same,GI50,MDA-MB-435,25 nM
same,GI50,[22],80 nM
same,GI50,[23],48 nM
same,GI50,[24],149 nM
same,GI50,A498,41 nM
same,GI50,NCI-H522,23 nM
same,GI50,M14,76 nM
same,GI50,[25],553 nM
same,GI50,[26],103 nM
same,GI50,ACHN,294 nM
same,GI50,[27],58 nM
same,GI50,[28],352 nM
same,GI50,NCI-H23,392 nM
same,GI50,MCF7,40 nM
same,GI50,[29],36 nM
same,GI50,[30],254 nM
same,GI50,[31],286 nM

# Reference: ChEMBL document CHEMBL3751743, “Synthesis and anti-cancer screening of novel heterocyclic-(2H)-1,2,3-triazoles as potential anti-cancer agents” (Medchemcomm, 2015)
